The values that follow come from ChEMBL document CHEMBL1799941 (J Med Chem, 2011).

Series [1] addresses T1, Cholesteryl ester transfer protein (Homo sapiens) (UniProt P11597).
T1 sequence (whole entry): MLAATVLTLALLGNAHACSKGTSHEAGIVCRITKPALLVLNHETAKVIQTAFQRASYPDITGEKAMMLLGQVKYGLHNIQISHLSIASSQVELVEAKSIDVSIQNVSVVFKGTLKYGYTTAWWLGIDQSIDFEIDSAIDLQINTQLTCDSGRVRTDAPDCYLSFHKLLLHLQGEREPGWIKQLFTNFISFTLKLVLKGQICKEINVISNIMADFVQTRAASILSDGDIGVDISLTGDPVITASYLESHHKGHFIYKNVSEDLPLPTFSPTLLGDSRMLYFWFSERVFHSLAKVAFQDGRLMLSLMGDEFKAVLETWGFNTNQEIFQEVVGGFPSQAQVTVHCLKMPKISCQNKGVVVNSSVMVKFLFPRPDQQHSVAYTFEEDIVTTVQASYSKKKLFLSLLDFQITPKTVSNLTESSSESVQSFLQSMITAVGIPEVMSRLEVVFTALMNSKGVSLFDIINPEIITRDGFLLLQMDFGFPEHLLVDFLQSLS
Nature of the series: Inhibition of human recombinant CETP-mediated cholesteryl ester transfer activity at 100 uM after 1 hr by fluorescent cholesteryl esters transfer assay relative to control.

The test system of series [2] is Mus musculus. Nature of the series: Increase in HDL-cholesterol level in C57BL/6 mouse expressing cynomolgus monkey CETP gene assessed as change in HDL-C level at 10 mg/kg, po BID measured 24 hrs after first dose. Type of series: functional.
In series [3] the target is T2, Cholesteryl ester transfer protein (Homo sapiens, UniProt P11597).
T2 sequence (P11597 whole entry): T1 sequence (whole entry)
Nature of the series: Inhibition of human recombinant CETP-mediated cholesteryl ester transfer activity after 1 hr by fluorescent cholesteryl esters transfer assay.

Series [4] concerns Mus musculus. Nature of the series: Terminal half life in C57BL/6 mouse at 0.6 mg/kg, iv and 2 mg/kg, po. In kind it is ADME, organism-based. The following applies: in vivo. The method, boiled down:
(§1)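 Male C57BL/6 mice. IV dosing at 0.6 mg/kg, formulated in DMSO:PEG400:water (10:55:35, v/v/v). Oral dosing at 2 mg/kg, formulated in DMSO:cremophor:saline (2:4:94, v/v/v). Reported parameters were blood clearance, volume of distribution, terminal half-life, IV- and PO-normalized AUC, Cmax and Tmax in plasma after oral dosing, and oral bioavailability.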

Series [5] in a line: Tmax in C57BL/6 mouse at 2 mg/kg, po. Type of series: ADME, organism-based. On the set-up: dose 2 mg/kg, route oral. The following applies: in vivo. The method in brief: as §1
Series [6] deals with Mus musculus. Nature of the series: Increase in HDL-cholesterol level in C57BL/6 mouse expressing cynomolgus monkey CETP gene assessed as change in HDL-C level at 1 mg/kg, po BID measured 24 hrs after first dose. Type of series: functional. The method, boiled down: (§2)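 Baseline retro-orbital bleed. Oral BID dosing in DMSO/cremophor/saline (4:4:92). Euthanized 24 h after the first dose with cardiac-puncture bleed. HDL-C by enzymatic kit on pre- and post-dose samples. Change from baseline reported as mean ± SEM, 9 mice per dose.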

In series [7] the test system is Mus musculus. Nature of the series: Increase in HDL-cholesterol level in C57BL/6 mouse expressing cynomolgus monkey CETP gene assessed as change in HDL-C level administered orally twice daily and measured 24 hrs after first dose. In kind it is functional, organism-based. The method in brief:
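Pre-dose retro-orbital bleed. Dosed 10 mg/kg PO BID at 0 and 7 h in DMSO/cremophor/saline (4:4:92). Terminal cardiac-puncture bleed at 24 h. HDL-C by enzymatic kit; change from baseline, mean of 5 mice. A change of 5 mg/dL or less was generally considered not significant.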

Series [8] can be described thus: Blood clearance in C57BL/6 mouse at 0.6 mg/kg, iv and 2 mg/kg, po. In kind it is ADME, organism-based. The following applies: whole blood. The method, boiled down:
as §1

Series [9] can be described thus: Cmax in C57BL/6 mouse at 2 mg/kg, po. In kind it is ADME, organism-based. On the set-up: dose 2 mg/kg, route oral. The conditions noted are these: in vivo. The method, boiled down:
as §1

Series [10] is described as follows: Volume of distribution in C57BL/6 mouse at 0.6 mg/kg, iv and 2 mg/kg, po. Type of series: ADME, organism-based. The conditions noted are these: in vivo. The method, boiled down: as §1
Series [11] can be described thus: Oral bioavailability in C57BL/6 mouse at 2 mg/kg. Type of series: ADME, organism-based. The following applies: in vivo. The method, boiled down:
as §1

For series [12], the system named is Mus musculus. Nature of the series: Increase in HDL-cholesterol level in C57BL/6 mouse expressing cynomolgus monkey CETP gene assessed as change in HDL-C level at 0.3 mg/kg, po BID measured 24 hrs after first dose. Type of series: functional. The method, boiled down:
as §2

Series [13] deals with Mus musculus. Nature of the series: Dose-normalized AUC in C57BL/6 mouse at 2 mg/kg, po. Type of series: ADME, organism-based. On the set-up: dose 2 mg/kg, route oral. The conditions noted are these: in vivo. The method, boiled down:
as §1

The test system of series [14] is Mus musculus. Nature of the series: Increase in HDL-cholesterol level in C57BL/6 mouse expressing cynomolgus monkey CETP gene assessed as change in HDL-C level at 3 mg/kg, po BID measured 24 hrs after first dose. Type of series: functional. The method in brief: as §2
In series [15] the test system is Mus musculus. Nature of the series: Dose-normalized AUC in C57BL/6 mouse at 0.6 mg/kg, iv. In kind it is ADME, organism-based. On the set-up: dose 0.6 mg/kg, route intravenous. The conditions noted are these: in vivo. The method in brief:
as §1

Molecules are shown by their SMILES. Activity calls are given as the source filed them.

For orientation: inhibition means how much of the control response was suppressed. As for `CC[C@@H]1[C@@H](c2cc(C(F)(F)F)cc(C(F)(F)F)c2)OC(=O)N1Cc1cc(C(F)(F)F)ccc1-c1cc(C(C)C)ccc1OC` (racemic), the inhibition in series [1] came to 49%.
The IC50 is the concentration that gives 50% inhibition. `COC(=O)N(Cc1cc(C(F)(F)F)cc(C(F)(F)F)c1)Cc1cc(C(F)(F)F)ccc1-c1cc(C(C)C)ccc1OC`: the Activity with Mus musculus [2] was found to be 15 mg/dL. Moreover, the inhibition in series [1] was 87%. Further, in [3], the IC50 came out at 126 nM.
On to `COC(=O)N(Cc1cc(C(F)(F)F)cc(C(F)(F)F)c1)Cc1cc(C(F)(F)F)ccc1-c1cc(C(C)C)c(F)cc1OC`, for which, in the series on Mus musculus [2], the Activity is 15 mg/dL. For the same compound, in series [1], the inhibition came out at 88%.
As for `COc1cc(F)c(C(C)C)cc1-c1ccc(C(F)(F)F)cc1CN1C[C@@H](c2cc(C(F)(F)F)cc(C(F)(F)F)c2)OC1=O`, the Activity with Mus musculus [2] was 6.3 mg/dL. Besides, the inhibition in series [1] is 97%. Further, the IC50 in series [3] is 25.6 nM.
Take `COc1ccc(C(C)C)cc1-c1ccc(C(F)(F)F)cc1CN1C(=O)O[C@H](c2cc(C(F)(F)F)cc(C(F)(F)F)c2)[C@H]1C`: the inhibition in series [1] turned out to be 90%.
Take `CC[C@H]1[C@@H](c2cc(C(F)(F)F)cc(C(F)(F)F)c2)OC(=O)N1Cc1cc(C(F)(F)F)ccc1-c1cc(C(C)C)ccc1OC` (racemic): in series [1], the inhibition stood at 87%. Further, the 50% inhibitory concentration (IC50) in series [3] turned out to be 268 nM.
A word on the Tmax: it is the time at which the peak concentration occurs. As a reminder, the Cmax is the maximum level reached in the sampled fluid or tissue. As a reminder, the bioavailability is the share of a dose that reaches the circulation, judged against a reference dose that is usually intravenous. In the case of `COc1cc(F)c(C(C)C)cc1-c1ccc(C(F)(F)F)cc1CN1C(=O)O[C@H](c2cc(C(F)(F)F)cc(C(F)(F)F)c2)[C@@H]1C` [ANACETRAPIB], the “beta t1/2” value in the series on Mus musculus [4] amounted to 3.6 h. Also, in series [5], the Tmax amounted to 1 h. In addition, the Activity was 16.4 mg/dL in the series on Mus musculus [6], “Dose-dependent effect” with Mus musculus [7], 14 mg/dL in the series with Mus musculus [12] and 21.7 mg/dL in the series with Mus musculus [14]. In series [8], this compound gave a clearance of 11 mL/min/kg. For the same compound, the Cmax in [9] is 280 nM. In series [10], this compound displayed a Vd of 2 L/kg. In addition, in series [11], the bioavailability is 15%. In addition, the AUC/dose in the series with Mus musculus [13] turned out to be 0.356 µM·kg·h/mg; with Mus musculus [15], 2.4 µM·kg·h/mg.
As to `COc1ccc(C(C)C)cc1-c1ccc(C(F)(F)F)cc1CN1C(=O)O[C@@H](c2ccccc2)[C@H]1C`, the inhibition in series [1] was 90%. Besides, the half-maximal inhibitory concentration (IC50) in series [3] turned out to be 5670 nM.
`COc1cc(F)c(C(C)C)cc1-c1ccc(C(F)(F)F)cc1CN1C(=O)O[C@](C)(c2cc(C(F)(F)F)cc(C(F)(F)F)c2)[C@@H]1C`: in [1], the inhibition came to 46%.
Turning to `COc1cc(F)c(C(C)C)cc1-c1ccc(C(F)(F)F)cc1CN1C(=O)O[C@H](c2cc(C(F)(F)F)cc(C(F)(F)F)c2)C1(C)C`, in the series with Mus musculus [2], the Activity was 17 mg/dL. Moreover, in series [1], the inhibition amounted to 94%.
On to `COc1cc(F)c(C(C)C)cc1-c1ccc(C(F)(F)F)cc1CN1C(=O)O[C@@H](c2cc(C(F)(F)F)cc(C(F)(F)F)c2)C1(C)C`, for which the inhibition in series [1] was 21%.
Turning to `COc1ccc(C(C)C)cc1-c1ccc(C(F)(F)F)cc1CN1C(=O)O[C@@H](c2cc(C(F)(F)F)cc(C(F)(F)F)c2)[C@H]1C`, the inhibition in series [1] was 8%.
With `COc1ccc(C(C)C)cc1-c1ccc(C(F)(F)F)cc1CN1C(=O)O[C@H](c2ccccc2)[C@@H]1C`, the Activity in the series on Mus musculus [2] was 6.3 mg/dL. For the same compound, in [1], the inhibition came out at 94%. For the same compound, the half-inhibitory concentration (IC50) in series [3] stood at 39.3 nM.
On to `COc1ccc(C(C)C)cc1-c1ccc(C(F)(F)F)cc1CN1C[C@@H](c2cc(C(F)(F)F)cc(C(F)(F)F)c2)OC1=O`, for which, in the series with Mus musculus [2], the result was inactive. Besides, in [1], the inhibition turned out to be 93%. In series [3], the IC50 was found to be 93 nM.
As to `COc1ccc(C(C)C)cc1-c1ccc(C(F)(F)F)cc1CN1C(=O)O[C@@H](c2cc(C(F)(F)F)cc(C(F)(F)F)c2)[C@@H]1C`, in series [1], the inhibition is 20%.
